Data from ChEMBL document CHEMBL1138744, “In vitro cytotoxic activities of 2-alkyl-4,6-diheteroalkyl-1,3,5-triazines: new molecules in anticancer research” (J Med Chem, 2004).
pIC50: −log10 of the molar value.

Assays:
Type in all cases: functional, cell-based
OVCAR-4 = assay: Cytotoxic activity of compound towards human cancer cell line OVCAR-4 (ovarian cancer)
How it was run: (§1)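 Compounds first passed a one-dose primary assay on three cell lines, then were tested on a 60-line human tumour panel. Dose–response curves gave growth-inhibition values (IG50, μM). For each compound, only the most sensitive of the 60 lines was reported.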

HL-60 [1] = assay: Cytotoxic activity of compound towards human HL60 cell line after 48 hr of administration; conditions: HL-60, 48 h
HL-60 [2] = assay: Cytotoxic activity of compound towards human HL60 cell line after 72 hr of administration; conditions: HL-60, 72 h
LOX IMVI = assay: Cytotoxic activity of compound towards human cancer cell line LOX IMVI (melanoma); how it was run: as §1
HOP-62 = assay: Cytotoxic activity of compound towards human cancer cell line HOP-62 (lung cancer); how it was run: as §1
HCT-116 = assay: Cytotoxic activity of compound towards human cancer cell line HCT116 (colon cancer); how it was run: as §1
C6 [3] = assay: Cytotoxic activity of compound towards […] cell line after 48 hr of administration; conditions: Rattus norvegicus, C6, 48 h
C6 [4] = assay: Cytotoxic activity of compound towards […] cell line after 72 hr of administration; conditions: Rattus norvegicus, C6, 72 h
L1210 [5] = assay: Cytotoxic activity of compound towards human leukemia L1210 cell line after 48 hr of administration; conditions: Mus musculus, L1210, 48 h
L1210 [6] = assay: Cytotoxic activity of compound towards human L1210 cell line after 72 hr of administration; conditions: Mus musculus, L1210, 72 h
CAKI-1 = assay: Cytotoxic activity of compound towards human cancer cell line CAKI-1 (renal cancer); how it was run: as §1
L1210 [7] = assay: Cytotoxic activity of compound towards […] cell line after 48 hr of administration; NE= No effect
[8] = Cytotoxic activity of compound towards human L1210 cell line after 72 hr of administration; a is No cytotoxic effect
SR = assay: Cytotoxic activity of compound towards human cancer cell line SR (leukemia); how it was run: as §1
C6 [9] = assay: Cytotoxic activity of compound towards […] cell line after 72 hr of administration; NE= No effect
HL-60 [10] = assay: Cytotoxic activity of compound towards human HL60 cell line after 48 hr of administration; NE= No effect
HL-60 [11] = assay: Cytotoxic activity of compound towards human HL60 cell line after 72 hr of administration; NE= No effect
L1210 [12] = assay: Cytotoxic activity of compound towards human L1210 cell line after 72 hr of administration; NE= No effect

| Compound | pIC50 (HL-60 [1]) | pIC50 (HL-60 [2]) | pIC50 (C6 [3]) | pIC50 (C6 [4]) | pIC50 (L1210 [5]) | pIC50 (L1210 [6]) | further results |
| --- | --- | --- | --- | --- | --- | --- | --- |
| COc1nc(C#CC2(O)CCCCC2)nc(OC)n1 |  |  |  |  |  |  | pIC50 (OVCAR-4): 5.73 |
| COc1nc(OC)nc(OC)n1 | 3.52 | 3.47 |  |  |  |  |  |
| COc1nc(C#CCCCC#N)nc(OC)n1 |  |  |  |  |  |  | GI50 (LOX IMVI): 2.09 µM |
| CCC(O)C#Cc1nc(OC)nc(OC)n1 (stereo not given) |  |  |  |  |  |  | pIC50 (HOP-62): 5.31 |
| COc1nc(C#CC2CCCCC2)nc(OC)n1 |  |  |  |  |  |  | pIC50 (HCT-116): 6.40 |
| COc1nc(C#CC(C)(C)O)nc(OC)n1 | 4.80 | 4.82 | 4.79 | 4.82 | 4.85 | 4.89 |  |
| C1CN(c2nc(N3CCOCC3)nc(N3CCOCC3)n2)CCO1 | 3.89 | 4.00 | 3.82 | 3.54 | 3.82 | 3.96 |  |
| CC(C)c1nc(N2CCOCC2)nc(N2CCOCC2)n1 | 4.06 | 3.70 | 3.85 | 3.31 | 4.03 | 4.17 |  |
| COc1nc(OC)nc(-c2cccc(F)c2)n1 |  |  |  |  |  |  | pIC50 (CAKI-1): > 8.00 |
| COc1ccc(Nc2nc(C#CC(C)(C)C)nc(Nc3ccc(OC)cc3)n2)cc1 | 3.23 | 3.24 | < 2.00 | < 2.00 |  |  | IC50 (L1210 [7]): Not Active; IC50 [8]: No effect |
| COc1ccc(Oc2nc(C#CC(C)(C)O)nc(Oc3ccc(OC)cc3)n2)cc1 | 4.77 | 4.44 | < 2.00 | < 2.00 | 4.96 | 4.85 | pIC50 (SR): 6.20 |
| COc1ccc(Oc2nc(Oc3ccc(OC)cc3)nc(Oc3ccc(OC)cc3)n2)cc1 | 4.15 | 4.28 |  |  |  |  |  |
| COc1nc(C#CC(C)(C)C)nc(OC)n1 | 5.15 | 5.15 | 4.78 | 4.78 | 4.92 | 5.04 | pIC50 (SR): 5.28 |
| CC(C)(C)C#Cc1nc(N2CCOCC2)nc(N2CCOCC2)n1 | 3.74 | 3.41 | 2.18 |  | 3.74 | 3.92 | IC50 (C6 [9]): Not Active |
| CC[C@H](C)Cc1nc(N2CCOCC2)nc(N2CCOCC2)n1 | 3.66 | 3.85 | 3.24 | 3.62 | 3.85 | 4.24 |  |
| CC(C)(C)C#Cc1nc(N(CCO)CCO)nc(N(CCO)CCO)n1 |  |  | 2.47 |  |  |  | IC50 (C6 [9]): Not Active; IC50 (HL-60 [10]): Not Active; IC50 (HL-60 [11]): Not Active; IC50 (L1210 [12]): Not Active; IC50 (L1210 [7]): Not Active |
